Data reported in ChEMBL document CHEMBL1208778, “Synthesis and anti-cancer activity of chalcone linked imidazolones” (2010).

Columns and labels:
Format in all cases: functional
[1] = Growth inhibition of human RPMI8266 cells
How it was run: (§1)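 Five-dose testing was run within the NCI (Bethesda) in vitro Anticancer Screen Program on a panel of 53 human tumour cell lines from nine cancer types. Growth inhibition is reported as GI50.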

K562 = assay: Growth inhibition of human K562 cells; how it was run: as §1
A549 = assay: Growth inhibition of human A549 cells; how it was run: as §1
EKVX = assay: Growth inhibition of human EKVX cells; how it was run: as §1
HOP-62 = assay: Growth inhibition of human HOP62 cells; how it was run: as §1
HOP-92 = assay: Growth inhibition of human HOP92 cells; how it was run: as §1
NCI-H226 = assay: Growth inhibition of human NCI-H226 cells; how it was run: as §1
NCI-H23 = assay: Growth inhibition of human NCI-H23 cells; how it was run: as §1
NCI-H322M = assay: Growth inhibition of human NCI-H322M cells; how it was run: as §1
NCI-H460 = assay: Growth inhibition of human NCI-H460 cells; how it was run: as §1
NCI-H522 = assay: Growth inhibition of human NCI-H522 cells; how it was run: as §1
COLO 205 = assay: Growth inhibition of human COLO205 cells; how it was run: as §1
HCC 2998 = assay: Growth inhibition of human HCC2998 cells; how it was run: as §1
HCT-116 = assay: Growth inhibition of human HCT116 cells; how it was run: as §1
HCT-15 = assay: Growth inhibition of human HCT15 cells; how it was run: as §1
HT-29 = assay: Growth inhibition of human HT-29 cells; how it was run: as §1
KM12 = assay: Growth inhibition of human KM12 cells; how it was run: as §1
SW-620 = assay: Growth inhibition of human SW620 cells
How it was run: (§2)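 Compounds that passed a preliminary screen were tested at five doses in the NCI (Bethesda) in vitro Anticancer Screen Program against a 53-line human tumour panel spanning leukemia, lung, colon, CNS, melanoma, ovarian, renal, prostate and breast. Growth inhibition is reported as GI50.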

SF-268 = assay: Growth inhibition of human SF268 cells; how it was run: as §1
SF-295 = assay: Growth inhibition of human SF295 cells; how it was run: as §1
SF-539 = assay: Growth inhibition of human SF539 cells; how it was run: as §1
SNB-19 = assay: Growth inhibition of human SNB19 cells; how it was run: as §2
SNB-75 = assay: Growth inhibition of human SNB75 cells; how it was run: as §2
U-251 = assay: Growth inhibition of human U251 cells; how it was run: as §2
A498 = assay: Growth inhibition of human A498 cells; how it was run: as §1
786-0 = assay: Growth inhibition of human 786-0 cells; how it was run: as §1
ACHN = assay: Growth inhibition of human ACHN cells; how it was run: as §1
CAKI-1 = assay: Growth inhibition of human Caki1 cells; how it was run: as §1
RXF 393 = assay: Growth inhibition of human RXF393 cells; how it was run: as §1
SN12C = assay: Growth inhibition of human SN12C cells; how it was run: as §2
TK-10 = assay: Growth inhibition of human TK10 cells; how it was run: as §2
UO-31 = assay: Growth inhibition of human UO31 cells; how it was run: as §2
OVCAR-3 = assay: Growth inhibition of human OVCAR-3 cells; how it was run: as §1
OVCAR-4 = assay: Growth inhibition of human OVCAR4 cells; how it was run: as §1
OVCAR-5 = assay: Growth inhibition of human OVCAR5 cells; how it was run: as §1
OVCAR-8 = assay: Growth inhibition of human OVCAR8 cells; how it was run: as §1
NCI/ADR-RES = assay: Growth inhibition of human NCI/ADR-RES cells; how it was run: as §1
SK-OV-3 = assay: Growth inhibition of human SKOV3 cells; how it was run: as §2
MCF7 [2] = assay: Growth inhibition of human MCF7 cells; how it was run: as §1
MDA-MB-231 = assay: Growth inhibition of human MDA-MB-231 cells; how it was run: as §1
[3] = Growth inhibition of human Hs 578T cells; how it was run: as §1
BT-549 = assay: Growth inhibition of human BT549 cells; how it was run: as §1
T47D = assay: Growth inhibition of human T47D cells; how it was run: as §2
LOX IMVI = assay: Growth inhibition of human LOXIMVI cells; how it was run: as §1
Malme-3M = assay: Growth inhibition of human MALME-3M cells; how it was run: as §1
M14 = assay: Growth inhibition of human M14 cells; how it was run: as §1
MDA-MB-435 = assay: Growth inhibition of human MDA-MB-435 cells; how it was run: as §1
SK-MEL-2 = assay: Growth inhibition of human SK-MEL-2 cells; how it was run: as §1
SK-MEL-28 = assay: Growth inhibition of human SK-MEL-28 cells; how it was run: as §1
SK-MEL-5 = assay: Growth inhibition of human SK-MEL-5 cells; how it was run: as §1
UACC-257 = assay: Growth inhibition of human UACC257 cells; how it was run: as §2
UACC-62 = assay: Growth inhibition of human UACC62 cells; how it was run: as §2
MCF7 [4] = assay: Cell cycle arrest in human MCF7 cells assessed as accumulation at G0 phase at 10 uM after 24 hrs by FACS analysis
How it was run: (§3)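 MCF-7 breast carcinoma cells were exposed to 10 µM test compound for 24 h, with DMSO as the vehicle control. Cell-cycle distribution was read by FACS as the percentage of cells in G0, G1, S and G2/M.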

MCF7 [5] = assay: Cell cycle arrest in human MCF7 cells assessed as accumulation at G1 phase at 10 uM after 24 hrs by FACS analysis; how it was run: as §3
MCF7 [6] = assay: Cell cycle arrest in human MCF7 cells assessed as accumulation at S phase at 10 uM after 24 hrs by FACS analysis; how it was run: as §3
MCF7 [7] = assay: Cell cycle arrest in human MCF7 cells assessed as accumulation at G2/M phase at 10 uM after 24 hrs by FACS analysis; how it was run: as §3
MCF7 [8] = assay: Cell cycle arrest in human MCF7 cells assessed as accumulation at G0 phase at 30 uM after 24 hrs by FACS analysis
How it was run: (§4)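 MCF-7 cells were treated at 30 µM for 24 h alongside a DMSO control. Fractions in G0, G1, S and G2/M phases were measured by FACS, and values are means of three experiments.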

MCF7 [9] = assay: Cell cycle arrest in human MCF7 cells assessed as accumulation at G1 phase at 30 uM after 24 hrs by FACS analysis; how it was run: as §4
MCF7 [10] = assay: Cell cycle arrest in human MCF7 cells assessed as accumulation at S phase at 30 uM after 24 hrs by FACS analysis; how it was run: as §4
MCF7 [11] = assay: Cell cycle arrest in human MCF7 cells assessed as accumulation at G2/M phase at 30 uM after 24 hrs by FACS analysis; how it was run: as §4
PC-3 = assay: Growth inhibition of human PC3 cells; how it was run: as §1

O=C(/C=C/c1cccc(O)c1)c1cccc(-n2cc(-c3ccc(Cl)cc3)[nH]c2=O)c1 showed a GI50 [1] of 1.55 µM, a GI50 (K562) of 0.4 µM and a GI50 (A549) of 3.55 µM. For the same compound, the GI50 (EKVX) was 2.4 µM, the GI50 (HOP-62) was 2.36 µM and the GI50 (HOP-92) was 1.6 µM. For the same compound, the GI50 (NCI-H226) was 2.31 µM, the GI50 (NCI-H23) was 2.78 µM and the GI50 (NCI-H322M) was 2.52 µM. It also gave a GI50 (NCI-H460) of 2.41 µM, a GI50 (NCI-H522) of 1.65 µM and a GI50 (COLO 205) of 2.29 µM. It also gave a GI50 (HCC 2998) of 13.7 µM, a GI50 (HCT-116) of 1.23 µM and a GI50 (HCT-15) of 2.33 µM. The GI50 (HT-29) was 1.9 µM, the GI50 (KM12) was 1.34 µM and the GI50 (SW-620) was 1.62 µM. The GI50 (SF-268) was 1.78 µM, the GI50 (SF-295) was 1.79 µM and the GI50 (SF-539) was 1.68 µM. For the same compound, the GI50 (SNB-19) was 1.92 µM, the GI50 (SNB-75) was 1.46 µM and the GI50 (U-251) was 0.58 µM. The GI50 (A498) was 3.71 µM, the GI50 (786-0) was 1.57 µM and the GI50 (ACHN) was 1.84 µM. It also gave a GI50 (CAKI-1) of 1.72 µM, a GI50 (RXF 393) of 1.51 µM and a GI50 (SN12C) of 1.95 µM. It also gave a GI50 (TK-10) of 2.83 µM, a GI50 (UO-31) of 0.55 µM and a GI50 (OVCAR-3) of 1.56 µM. The GI50 (OVCAR-4) was 2.21 µM, the GI50 (OVCAR-5) was 2.19 µM and the GI50 (OVCAR-8) was 0.99 µM. For the same compound, the GI50 (NCI/ADR-RES) was 2.2 µM, the GI50 (SK-OV-3) was 4.21 µM and the GI50 (MCF7 [2]) was 1.27 µM. It also gave a GI50 (MDA-MB-231) of 3.35 µM, a GI50 [3] of 4 µM and a GI50 (BT-549) of 1.45 µM. It also gave a GI50 (T47D) of 1.92 µM, a GI50 (LOX IMVI) of 1.57 µM and a GI50 (Malme-3M) of 1.83 µM. For the same compound, the GI50 (M14) was 2.01 µM, the GI50 (MDA-MB-435) was 2.06 µM and the GI50 (SK-MEL-2) was 2.07 µM. It also gave a GI50 (SK-MEL-28) of 3.64 µM, a GI50 (SK-MEL-5) of 1.53 µM and a GI50 (UACC-257) of 4.07 µM. The GI50 (UACC-62) was 1.85 µM, the Activity (MCF7 [4]) was 3.1% and the Activity (MCF7 [5]) was 59.35%. It also gave an Activity (MCF7 [6]) of 13.92%, an Activity (MCF7 [7]) of 23.63% and an Activity (MCF7 [8]) of 17.17%. The Activity (MCF7 [9]) was 58.33%, the Activity (MCF7 [10]) was 13.7% and the Activity (MCF7 [11]) was 10.8%.
O=C(/C=C/c1cccc(O)c1)c1cccc(-n2cc(-c3ccccc3)[nH]c2=O)c1 gave a GI50 [1] of 2.15 µM, a GI50 (K562) of 3.35 µM and a GI50 (A549) of 3.89 µM. It also gave a GI50 (EKVX) of 15.6 µM, a GI50 (HOP-62) of 6.93 µM and a GI50 (HOP-92) of 5.04 µM. It also gave a GI50 (NCI-H226) of 24.8 µM, a GI50 (NCI-H23) of 3.35 µM and a GI50 (NCI-H322M) of 10.6 µM. It also gave a GI50 (NCI-H460) of 2.49 µM, a GI50 (COLO 205) of 2.01 µM and a GI50 (HCC 2998) of 4.09 µM. The GI50 (HCT-116) was 3.02 µM, the GI50 (HCT-15) was 3.1 µM and the GI50 (HT-29) was 3.33 µM. The GI50 (KM12) was 1.83 µM, the GI50 (SW-620) was 2.41 µM and the GI50 (SF-268) was 4.53 µM. It also gave a GI50 (SF-295) of 18.2 µM, a GI50 (SF-539) of 1.98 µM and a GI50 (SNB-19) of 10.9 µM. The GI50 (SNB-75) was 12.1 µM, the GI50 (U-251) was 1.61 µM and the GI50 (A498) was 14.3 µM. For the same compound, the GI50 (786-0) was 2.98 µM, the GI50 (ACHN) was 2.76 µM and the GI50 (CAKI-1) was 13.3 µM. For the same compound, the GI50 (RXF 393) was 1.89 µM, the GI50 (SN12C) was 3.14 µM and the GI50 (UO-31) was 2.16 µM. For the same compound, the GI50 (PC-3) was 2.82 µM, the GI50 (OVCAR-3) was 3.08 µM and the GI50 (OVCAR-4) was 5.3 µM. It also gave a GI50 (OVCAR-5) of 5.44 µM, a GI50 (OVCAR-8) of 2.8 µM and a GI50 (NCI/ADR-RES) of 3.73 µM. It also gave a GI50 (SK-OV-3) of 11.1 µM, a GI50 (MCF7 [2]) of 2.47 µM and a GI50 (MDA-MB-231) of 3.86 µM. The GI50 [3] was 6.14 µM, the GI50 (BT-549) was 9.32 µM and the GI50 (T47D) was 4.24 µM. For the same compound, the GI50 (LOX IMVI) was 1.85 µM, the GI50 (Malme-3M) was 6.21 µM and the GI50 (M14) was 4.53 µM. The GI50 (MDA-MB-435) was 3.12 µM, the GI50 (SK-MEL-2) was 8.26 µM and the GI50 (SK-MEL-28) was 5.63 µM. For the same compound, the GI50 (SK-MEL-5) was 3.18 µM, the GI50 (UACC-257) was 7.68 µM and the GI50 (UACC-62) was 3.65 µM. The Activity (MCF7 [4]) was 2.1%, the Activity (MCF7 [5]) was 57.26% and the Activity (MCF7 [6]) was 18.48%. It also gave an Activity (MCF7 [7]) of 22.16%, an Activity (MCF7 [8]) of 11.07% and an Activity (MCF7 [9]) of 53.92%. It also gave an Activity (MCF7 [10]) of 17.21% and an Activity (MCF7 [11]) of 17.8%.
